In ChEMBL document CHEMBL4422663, “Suppression of Tumor Growth and Metastases by Targeted Intervention in Urokinase Activity with Cyclic Peptides” (J Med Chem, 2019):
Calls of active or inactive are those of the source. No cut-off for these calls is given here. Positions of bridges follow the written chain, without caps; N, C: chain ends. Residues, ends and D or L forms follow the SMILES beside them.

How the values were obtained:
[1] = molecular target: Urokinase-type plasminogen activator (Mus musculus) (UniProt P06869); assay: Binding affinity to mouse uPA assessed as dissociation rate constant after 600 secs by SPR assay
Sequence of Urokinase-type plasminogen activator (Mus musculus) (P06869 21-178 limits assumed): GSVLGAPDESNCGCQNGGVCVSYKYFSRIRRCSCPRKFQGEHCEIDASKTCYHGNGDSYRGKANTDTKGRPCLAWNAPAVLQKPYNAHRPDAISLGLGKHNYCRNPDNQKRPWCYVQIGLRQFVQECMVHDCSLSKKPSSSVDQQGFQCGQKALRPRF
Sequence of Urokinase-type plasminogen activator (Mus musculus) (P06869 180-433 limits assumed): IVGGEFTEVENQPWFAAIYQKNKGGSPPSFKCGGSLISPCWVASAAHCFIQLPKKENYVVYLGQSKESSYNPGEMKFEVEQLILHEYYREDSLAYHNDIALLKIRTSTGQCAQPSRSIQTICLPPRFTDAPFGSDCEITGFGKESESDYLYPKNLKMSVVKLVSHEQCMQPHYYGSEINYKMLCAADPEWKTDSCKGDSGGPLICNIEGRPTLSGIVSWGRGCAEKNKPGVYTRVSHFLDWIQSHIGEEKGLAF

[2] = molecular target: T1, Urokinase-type plasminogen activator (Mus musculus, UniProt P06869); assay: Inhibition of mouse uPA serine protease domain preincubated for 15 mins followed by chromogenic substrate addition
T1 sequence (P06869 21-178 limits assumed): as the sequence (P06869 21-178 limits assumed) above
T1 sequence (P06869 180-433 limits assumed): as the sequence (P06869 180-433 limits assumed) above

[3] = molecular target: Tissue-type plasminogen activator (Mus musculus, UniProt P11214); assay: Inhibition of mouse tissue-type plasminogen activator preincubated for 15 mins followed by chromogenic substrate addition
Sequence of Tissue-type plasminogen activator (Mus musculus, UniProt P11214) (P11214 whole entry): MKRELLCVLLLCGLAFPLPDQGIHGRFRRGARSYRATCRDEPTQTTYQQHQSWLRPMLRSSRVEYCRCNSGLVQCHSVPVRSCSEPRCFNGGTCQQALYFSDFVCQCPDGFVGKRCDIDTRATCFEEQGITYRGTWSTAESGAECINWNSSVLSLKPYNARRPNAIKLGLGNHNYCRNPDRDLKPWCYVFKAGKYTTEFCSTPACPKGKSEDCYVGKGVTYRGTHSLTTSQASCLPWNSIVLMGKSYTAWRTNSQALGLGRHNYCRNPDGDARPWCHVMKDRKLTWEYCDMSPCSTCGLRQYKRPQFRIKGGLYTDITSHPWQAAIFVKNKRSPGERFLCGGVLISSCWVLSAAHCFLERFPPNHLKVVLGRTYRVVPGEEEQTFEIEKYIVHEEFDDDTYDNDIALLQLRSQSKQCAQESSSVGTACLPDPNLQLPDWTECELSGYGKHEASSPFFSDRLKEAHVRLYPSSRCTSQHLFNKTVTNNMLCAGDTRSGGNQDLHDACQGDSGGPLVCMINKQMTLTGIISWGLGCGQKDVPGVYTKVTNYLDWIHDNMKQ

[4] = molecular target: T2, Suppressor of tumorigenicity 14 protein (Homo sapiens, UniProt Q9Y5Y6); assay: Inhibition of human matriptase preincubated for 15 mins followed by chromogenic substrate addition
T2 sequence (Q9Y5Y6 whole entry): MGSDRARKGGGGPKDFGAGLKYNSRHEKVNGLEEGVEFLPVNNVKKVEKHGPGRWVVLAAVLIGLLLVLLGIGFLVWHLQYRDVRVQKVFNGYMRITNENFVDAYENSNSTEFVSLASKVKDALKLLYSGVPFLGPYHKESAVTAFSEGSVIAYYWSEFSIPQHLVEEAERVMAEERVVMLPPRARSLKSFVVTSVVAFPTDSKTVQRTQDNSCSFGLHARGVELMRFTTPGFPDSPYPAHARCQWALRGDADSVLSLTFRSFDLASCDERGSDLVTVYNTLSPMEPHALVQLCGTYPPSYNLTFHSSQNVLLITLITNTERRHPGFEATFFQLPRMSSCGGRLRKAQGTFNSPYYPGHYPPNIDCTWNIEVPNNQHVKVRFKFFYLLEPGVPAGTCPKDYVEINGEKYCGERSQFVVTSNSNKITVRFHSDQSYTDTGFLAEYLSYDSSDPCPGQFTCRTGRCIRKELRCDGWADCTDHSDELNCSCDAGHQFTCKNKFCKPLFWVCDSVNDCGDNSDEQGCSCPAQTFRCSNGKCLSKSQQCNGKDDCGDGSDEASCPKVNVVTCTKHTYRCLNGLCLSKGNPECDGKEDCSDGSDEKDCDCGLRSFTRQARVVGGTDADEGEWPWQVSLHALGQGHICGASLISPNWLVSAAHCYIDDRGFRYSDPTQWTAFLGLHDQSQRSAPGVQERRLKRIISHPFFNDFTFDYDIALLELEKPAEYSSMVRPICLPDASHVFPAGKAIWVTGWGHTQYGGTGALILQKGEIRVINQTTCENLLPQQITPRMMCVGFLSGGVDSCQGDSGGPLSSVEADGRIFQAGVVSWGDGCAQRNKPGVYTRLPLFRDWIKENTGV

[5] = molecular target: Urokinase-type plasminogen activator (Mus musculus) (UniProt P06869); assay: Inhibition of the intrinsic peri-cellular uPA in mouse CT26 cells assessed as reduction in cell migration at 30 to 100 uM measured every hour by wound healing assay relative to control; type: cell-based
[6] = molecular target: T1, Urokinase-type plasminogen activator; assay: Inhibition of mouse uPA
CT26 = assay: Cytotoxicity against mouse CT26 cells at 100 uM; type: cell-based; conditions: ct26, 100 µM
[7] = molecular target: T3, Tissue-type plasminogen activator (Homo sapiens, UniProt P00750); assay: Inhibition of human tissue-type plasminogen activator preincubated for 15 mins followed by chromogenic substrate addition
T3 sequence (P00750 whole entry): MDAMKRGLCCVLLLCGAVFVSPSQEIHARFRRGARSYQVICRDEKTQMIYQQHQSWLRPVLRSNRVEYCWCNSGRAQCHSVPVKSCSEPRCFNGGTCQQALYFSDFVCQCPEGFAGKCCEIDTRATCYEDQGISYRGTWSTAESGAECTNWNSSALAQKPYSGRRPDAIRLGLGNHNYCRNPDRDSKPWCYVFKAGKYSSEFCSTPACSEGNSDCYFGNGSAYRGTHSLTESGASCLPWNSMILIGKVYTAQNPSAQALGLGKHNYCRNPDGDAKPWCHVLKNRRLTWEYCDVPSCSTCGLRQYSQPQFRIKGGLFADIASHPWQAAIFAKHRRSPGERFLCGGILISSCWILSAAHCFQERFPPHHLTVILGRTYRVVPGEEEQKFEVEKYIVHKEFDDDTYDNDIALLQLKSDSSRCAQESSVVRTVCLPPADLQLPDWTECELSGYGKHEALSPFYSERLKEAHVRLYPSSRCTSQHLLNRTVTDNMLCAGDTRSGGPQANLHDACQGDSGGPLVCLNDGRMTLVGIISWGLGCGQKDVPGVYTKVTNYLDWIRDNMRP

Prothrombin [8] = molecular target: T4, Prothrombin (Homo sapiens, UniProt P00734); assay: Inhibition of human thrombin preincubated for 15 mins followed by chromogenic substrate addition
[9] = molecular target: Vitamin K-dependent protein C (Homo sapiens, UniProt P04070); assay: Inhibition of human activated protein C preincubated for 15 mins followed by chromogenic substrate addition
Prothrombin [10] = molecular target: Prothrombin (Mus musculus, UniProt P19221); assay: Inhibition of mouse thrombin preincubated for 15 mins followed by chromogenic substrate addition
[11] = molecular target: T5, Urokinase-type plasminogen activator (Homo sapiens, UniProt P00749); assay: Inhibition of human uPA preincubated for 15 mins followed by chromogenic substrate addition
[12] = molecular target: Urokinase-type plasminogen activator (Mus musculus) (UniProt P06869); assay: Inhibition of the intrinsic peri-cellular uPA in mouse CT26 cells assessed as reduction in cell invasion at 33 to 100 uM by Transwell invasion assay relative to control
Plasma kallikrein [13] = molecular target: Plasma kallikrein (Homo sapiens, UniProt P03952); assay: Inhibition of human plasma kallikrein preincubated for 15 mins followed by chromogenic substrate addition
Sequence of Plasma kallikrein (Homo sapiens, UniProt P03952) (P03952 20-390 limits assumed): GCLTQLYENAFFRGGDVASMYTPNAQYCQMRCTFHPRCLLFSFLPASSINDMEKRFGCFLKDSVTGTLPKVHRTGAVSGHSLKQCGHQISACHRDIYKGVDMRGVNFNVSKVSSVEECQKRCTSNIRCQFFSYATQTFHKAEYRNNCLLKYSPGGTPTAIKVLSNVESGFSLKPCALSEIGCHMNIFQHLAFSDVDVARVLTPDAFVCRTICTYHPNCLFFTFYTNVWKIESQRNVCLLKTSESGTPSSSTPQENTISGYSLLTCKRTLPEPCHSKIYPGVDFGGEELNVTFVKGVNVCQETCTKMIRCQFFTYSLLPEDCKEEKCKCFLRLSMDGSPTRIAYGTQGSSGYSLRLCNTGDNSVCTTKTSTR
Sequence of Plasma kallikrein (Homo sapiens, UniProt P03952) (P03952 391-638 limits assumed): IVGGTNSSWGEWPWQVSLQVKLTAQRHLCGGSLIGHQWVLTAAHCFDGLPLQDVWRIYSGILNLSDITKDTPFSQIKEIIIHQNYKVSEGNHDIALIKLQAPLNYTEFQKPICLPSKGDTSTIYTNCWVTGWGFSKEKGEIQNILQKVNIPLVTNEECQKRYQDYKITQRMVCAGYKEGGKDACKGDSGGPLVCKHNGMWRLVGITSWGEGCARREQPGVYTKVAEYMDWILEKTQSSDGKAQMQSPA

[14] = Inhibition of mouse trypsin preincubated for 15 mins followed by chromogenic substrate addition
[15] = molecular target: T1, Urokinase-type plasminogen activator; assay: Binding affinity to mouse uPA by SPR assay
Plasminogen [16] = molecular target: Plasminogen (Mus musculus, UniProt P20918); assay: Inhibition of mouse plasmin preincubated for 15 mins followed by chromogenic substrate addition
Plasma kallikrein [17] = molecular target: Plasma kallikrein (Mus musculus, UniProt P26262); assay: Inhibition of mouse plasma kallikrein preincubated for 15 mins followed by chromogenic substrate addition
Sequence of Plasma kallikrein (Mus musculus, UniProt P26262) (P26262 20-390 limits assumed): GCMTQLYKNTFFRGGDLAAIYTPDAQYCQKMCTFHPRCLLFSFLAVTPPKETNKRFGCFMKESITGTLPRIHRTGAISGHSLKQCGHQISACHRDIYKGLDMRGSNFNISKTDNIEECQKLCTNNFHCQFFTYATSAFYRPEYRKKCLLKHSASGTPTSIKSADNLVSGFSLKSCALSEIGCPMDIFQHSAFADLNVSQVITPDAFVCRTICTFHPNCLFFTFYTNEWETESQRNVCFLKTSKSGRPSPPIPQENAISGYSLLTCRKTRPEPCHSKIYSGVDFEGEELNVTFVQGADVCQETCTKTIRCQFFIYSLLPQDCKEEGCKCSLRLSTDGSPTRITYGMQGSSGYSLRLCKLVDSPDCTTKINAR
Sequence of Plasma kallikrein (Mus musculus, UniProt P26262) (P26262 391-638 limits assumed): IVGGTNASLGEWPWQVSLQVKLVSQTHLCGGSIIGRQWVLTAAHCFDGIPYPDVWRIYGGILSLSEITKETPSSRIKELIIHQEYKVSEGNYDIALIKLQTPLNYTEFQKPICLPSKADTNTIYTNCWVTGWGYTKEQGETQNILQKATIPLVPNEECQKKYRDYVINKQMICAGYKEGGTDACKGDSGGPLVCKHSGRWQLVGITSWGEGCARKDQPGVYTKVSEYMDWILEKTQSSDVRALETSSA

[18] = molecular target: T1, Urokinase-type plasminogen activator; assay: Binding affinity to mouse uPA expressed in HEK2936E cells by ITC assay
Coagulation factor XI = Coagulation factor XI (Homo sapiens, UniProt P03951); assay: Inhibition of human factor 11a preincubated for 15 mins followed by chromogenic substrate addition
Sequence of Coagulation factor XI (P03951 19-387 limits assumed): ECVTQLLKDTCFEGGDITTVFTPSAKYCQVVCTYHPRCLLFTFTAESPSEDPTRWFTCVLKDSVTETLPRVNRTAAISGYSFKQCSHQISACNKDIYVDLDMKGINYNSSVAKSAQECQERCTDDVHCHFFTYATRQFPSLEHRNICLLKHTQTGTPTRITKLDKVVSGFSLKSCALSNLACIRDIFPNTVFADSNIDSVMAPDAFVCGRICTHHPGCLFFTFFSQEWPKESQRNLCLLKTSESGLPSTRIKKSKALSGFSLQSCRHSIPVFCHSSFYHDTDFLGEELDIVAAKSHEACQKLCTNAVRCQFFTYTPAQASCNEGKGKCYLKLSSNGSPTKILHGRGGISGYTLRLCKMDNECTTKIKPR
Sequence of Coagulation factor XI (P03951 388-625 limits assumed): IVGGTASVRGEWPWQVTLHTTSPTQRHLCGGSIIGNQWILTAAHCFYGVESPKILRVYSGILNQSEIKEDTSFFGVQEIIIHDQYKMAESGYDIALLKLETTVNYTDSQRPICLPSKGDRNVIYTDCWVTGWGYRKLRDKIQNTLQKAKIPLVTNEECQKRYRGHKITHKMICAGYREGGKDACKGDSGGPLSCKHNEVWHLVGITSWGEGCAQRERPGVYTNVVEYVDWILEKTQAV

Plasminogen [19] = molecular target: T6, Plasminogen (Homo sapiens, UniProt P00747); assay: Inhibition of human plasmin preincubated for 15 mins followed by chromogenic substrate addition
T6 sequence (P00747 97-580 limits assumed): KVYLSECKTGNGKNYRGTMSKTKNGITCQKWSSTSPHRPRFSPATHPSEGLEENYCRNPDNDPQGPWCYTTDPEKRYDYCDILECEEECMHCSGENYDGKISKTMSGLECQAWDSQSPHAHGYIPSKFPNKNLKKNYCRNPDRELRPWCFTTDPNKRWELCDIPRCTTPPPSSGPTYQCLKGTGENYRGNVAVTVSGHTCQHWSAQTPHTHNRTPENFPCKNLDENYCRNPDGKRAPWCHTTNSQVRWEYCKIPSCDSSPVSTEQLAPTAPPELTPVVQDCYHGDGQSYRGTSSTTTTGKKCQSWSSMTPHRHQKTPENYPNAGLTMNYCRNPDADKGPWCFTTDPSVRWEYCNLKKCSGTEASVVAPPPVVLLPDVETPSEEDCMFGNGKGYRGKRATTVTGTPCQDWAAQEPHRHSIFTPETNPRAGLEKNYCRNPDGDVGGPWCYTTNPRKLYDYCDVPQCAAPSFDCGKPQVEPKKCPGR
T6 sequence (P00747 581-810 limits assumed): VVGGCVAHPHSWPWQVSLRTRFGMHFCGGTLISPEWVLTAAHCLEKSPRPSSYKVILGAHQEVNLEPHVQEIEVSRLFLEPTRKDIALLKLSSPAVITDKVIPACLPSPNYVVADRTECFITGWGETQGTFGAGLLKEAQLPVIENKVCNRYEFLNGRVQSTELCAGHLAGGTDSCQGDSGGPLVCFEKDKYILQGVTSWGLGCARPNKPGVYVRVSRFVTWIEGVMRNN

[20] = molecular target: T1, Urokinase-type plasminogen activator; assay: Inhibition of mouse uPA preincubated for 15 mins followed by chromogenic substrate addition
MCF7 = assay: Anti-invasive activity in human MCF7 cells at 100 uM measured every hour by transwell assay; type: functional, cell-based
[21] = molecular target: Urokinase-type plasminogen activator (Mus musculus) (UniProt P06869); assay: Inhibition of the intrinsic peri-cellular uPA in mouse CT26 cells assessed as reduction in cell invasion at 100 uM […] by transwell assay; type: cell-based
Procedure, shortened: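 CT-26 cells, 2×10^5 per Matrigel-coated Transwell top chamber in serum-free DMEM with peptide; 10% serum medium below. After 24 h, invaded underside cells stained with 0.1% crystal violet, eluted in 33% acetic acid, read at A570 and normalized to untreated (100%). Triplicates. The legend gives a 0.1–100 μM dose range, with IC50 derived from the dose-response.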

[22] = molecular target: Urokinase-type plasminogen activator (Mus musculus) (UniProt P06869); assay: Inhibition of the intrinsic peri-cellular uPA in mouse CT26 cells assessed as reduction in cell migration at 100 uM measured every hour by wound healing assay relative to control; type: cell-based
[23] = molecular target: T5, Urokinase-type plasminogen activator; assay: Inhibition of uPA (unknown origin)
Prothrombin [24] = molecular target: T4, Prothrombin; assay: Inhibition of thrombin (unknown origin)
[25] = Antitumor activity against rat BN472 cells implanted in Norwegian BN rat model of orthotopical breast cancer assessed as inhibition of tumor growth at 1 mg/kg/day, sc; type: functional; conditions: read-out: TGI
Plasminogen [26] = molecular target: T6, Plasminogen; assay: Inhibition of plasmin (unknown origin)
[27] = molecular target: T3, Tissue-type plasminogen activator; assay: Inhibition of tPA (unknown origin)
Coagulation factor X = Coagulation factor X (Homo sapiens, UniProt P00742); assay: Inhibition of factor 10a (unknown origin)
Sequence of Coagulation factor X (P00742 41-179 limits assumed): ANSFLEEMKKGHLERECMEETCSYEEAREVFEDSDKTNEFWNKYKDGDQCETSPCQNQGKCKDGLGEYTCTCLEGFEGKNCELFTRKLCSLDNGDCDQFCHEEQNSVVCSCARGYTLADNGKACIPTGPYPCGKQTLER
Sequence of Coagulation factor X (P00742 235-488 limits assumed): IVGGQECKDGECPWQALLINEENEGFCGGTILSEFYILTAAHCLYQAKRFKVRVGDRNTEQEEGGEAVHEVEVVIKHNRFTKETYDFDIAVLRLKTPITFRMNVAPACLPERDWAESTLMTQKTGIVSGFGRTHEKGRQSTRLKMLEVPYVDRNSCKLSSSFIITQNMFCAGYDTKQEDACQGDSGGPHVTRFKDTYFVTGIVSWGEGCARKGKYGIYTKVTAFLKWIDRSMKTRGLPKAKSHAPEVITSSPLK

`CC[C@H](C)[C@@H]1NC(=O)[C@H](Cc2ccc(O)cc2)NC(=O)[C@H](CCCNC(=N)N)NC(=O)[C@H](CO)NC(=O)[C@H](Cc2ccc(O)cc2)NC(=O)[C@H](C)NC(=O)[C@@H]2CCCN2C(=O)[C@@H](NC(C)=O)CSSC[C@@H](C(N)=O)NC(=O)CNC1=O` (Ac-CPAYSRYIGC-NH2; disulfide 1-10) showed a K [1] of 0.0064 s⁻¹, a Ki [2] of 246 nM and a Ki [3] greater than 25000 nM. For the same molecule, the Ki [4] was greater than 25000 nM, the inhibition [5] was 30% and the Ki [6] was 20 nM. The Activity (CT26) was “Non-Toxic”, the Ki [7] was greater than 25000 nM and the Ki (Prothrombin [8]) was greater than 25000 nM. The Ki [9] was greater than 25000 nM, the Ki (Prothrombin [10]) was greater than 25000 nM and the Ki [11] was 903 nM. For the same molecule, the inhibition [12] was 70 to 80%, the Ki (Plasma kallikrein [13]) was greater than 25000 nM and the Ki [14] was 1600 nM. For the same molecule, the Kd [15] was 14.7 nM, the Ki (Plasminogen [16]) was greater than 25000 nM and the Ki (Plasma kallikrein [17]) was greater than 25000 nM. For the same molecule, the Kd [18] was 42.1 nM, the Ki (Coagulation factor XI) was greater than 25000 nM and the Ki (Plasminogen [19]) was greater than 25000 nM. The Ki [20] was 20 nM.

With `CC[C@H](C)[C@@H]1NC(=O)[C@H](Cc2ccc(O)cc2)NC(=O)[C@H](C)NC(=O)[C@H](CO)NC(=O)[C@H](Cc2ccc(O)cc2)NC(=O)[C@H](C)NC(=O)[C@@H]2CCCN2C(=O)[C@@H](N)CSSC[C@@H](C(=O)O)NC(=O)CNC1=O` (H-CPAYSAYIGC-OH; disulfide 1-10) the Activity (CT26) was “Non-Toxic”, the Activity (MCF7) was “inactive” and the inhibition [21] was “inactive”. The inhibition [22] was “inactive”.

For `CCOC(=O)N1CCN(C(=O)[C@H](Cc2cccc(C(=N)N)c2)NS(=O)(=O)c2c(C(C)C)cc(C(C)C)cc2C(C)C)CC1`, the Ki [23] was 650 nM, the Ki (Prothrombin [24]) was 500 nM and the inhibition in vivo at 1 mg/kg/day [25] was 53%. For the same molecule, the Ki (Plasminogen [26]) was 1460 nM, the Ki [27] was 2510 nM and the Ki (Coagulation factor X) was 980 nM.
